Test results from ChEMBL document CHEMBL2163220 (J Med Chem, 2012).
Calls of active or inactive are those of the source. No cut-off for these calls is given here.

Columns and labels:
PC-3 [1] = experiment: Agonist activity at androgen receptor T887A mutant expressed in human PC3 cells assessed as stimulation of receptor transactivation at 0.1 to 1 uM by luciferase reporter gene assay; type: functional, cell-based
Summary of the method: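 Full-length wild-type or mutant AR plasmid transiently transfected into PC-3 cells with MMTV-luc and Renilla luciferase reporters. Cells treated with DMSO vehicle or compound at 0.1 and 1 μM, alone or with 0.1 nM DHT. Luciferase read as relative luciferase units. Run in triplicate.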

PC-3 [2] = experiment: Antagonist activity at androgen receptor ARv7 mutant lacking ligand binding domain expressed in human PC3 cells assessed as reduction in DHT-induced receptor transactivation at 1 uM by luciferase reporter gene assay; type: cell-based
Summary of the method: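 AR-v7 (lacks LBD), MMTV-Luc and pRL-TK (Renilla) plasmids transiently transfected into PC-3 cells; cells treated with DMSO vehicle, 0.1 nM DHT, or test compound at 1 μM; transactivation read as luciferase activity (relative luciferase units).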

PC-3 [3] = experiment: Effect on in Maspin expression in human PC3 cells deficient in wild type androgen receptor at 5 uM by luciferase reporter gene assay; type: functional, cell-based
Summary of the method: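 PC-3 cells were transfected with maspin-luc, with or without cotransfected AR. Cells were exposed to DMSO vehicle or compound at 2.5 and 5 μM. Luciferase activity was measured in triplicate.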

[4] = target: T1, Progesterone receptor (Homo sapiens) (UniProt P06401); experiment: Antagonist activity at progesterone receptor in human PC3 cells assessed as reduction in R5020-inducedreceptor transactivation at 1 uM by luciferase reporter gene assay; type: functional, cell-based; settings: PC-3
T1 sequence (whole entry): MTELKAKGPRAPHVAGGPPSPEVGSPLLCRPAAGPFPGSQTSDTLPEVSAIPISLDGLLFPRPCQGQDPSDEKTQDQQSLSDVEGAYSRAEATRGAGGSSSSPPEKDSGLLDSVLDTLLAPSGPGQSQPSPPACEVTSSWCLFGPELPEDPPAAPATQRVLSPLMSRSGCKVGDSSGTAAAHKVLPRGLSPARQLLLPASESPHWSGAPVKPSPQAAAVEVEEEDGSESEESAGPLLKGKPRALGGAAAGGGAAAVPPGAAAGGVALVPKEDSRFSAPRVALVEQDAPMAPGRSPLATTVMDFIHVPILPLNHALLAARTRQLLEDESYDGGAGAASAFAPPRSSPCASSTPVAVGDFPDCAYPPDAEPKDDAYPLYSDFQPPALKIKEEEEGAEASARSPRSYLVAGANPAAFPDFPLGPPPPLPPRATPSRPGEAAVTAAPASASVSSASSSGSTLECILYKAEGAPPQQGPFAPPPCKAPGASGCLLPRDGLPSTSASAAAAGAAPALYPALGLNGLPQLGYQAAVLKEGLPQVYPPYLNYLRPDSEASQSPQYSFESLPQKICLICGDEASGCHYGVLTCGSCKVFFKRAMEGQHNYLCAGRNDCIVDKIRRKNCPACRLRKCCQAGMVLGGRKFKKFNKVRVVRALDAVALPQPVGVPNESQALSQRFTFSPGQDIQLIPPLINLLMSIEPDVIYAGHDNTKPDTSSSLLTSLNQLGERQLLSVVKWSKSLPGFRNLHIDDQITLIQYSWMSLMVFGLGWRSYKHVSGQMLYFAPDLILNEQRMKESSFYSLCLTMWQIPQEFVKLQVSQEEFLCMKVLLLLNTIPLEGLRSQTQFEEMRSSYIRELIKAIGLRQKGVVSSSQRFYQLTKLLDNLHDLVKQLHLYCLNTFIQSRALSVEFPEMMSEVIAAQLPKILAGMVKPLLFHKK
Summary of the method: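 PC-3 cells lack detectable PR, so they were cotransfected with a PR expression plasmid and the MMTV-luc reporter. Compound tested at 1 μM, alone or against transactivation induced by 10 nM R5020. Read-out was luciferase reporter activity.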

[5] = target: T2, Androgen receptor (Homo sapiens) (UniProt P10275); experiment: Antagonist activity at androgen receptor in human LNCaP cells assessed as increase in Maspin expression incubated for 24 hrs in presence of DHT by RT-PCR
T2 sequence (whole entry): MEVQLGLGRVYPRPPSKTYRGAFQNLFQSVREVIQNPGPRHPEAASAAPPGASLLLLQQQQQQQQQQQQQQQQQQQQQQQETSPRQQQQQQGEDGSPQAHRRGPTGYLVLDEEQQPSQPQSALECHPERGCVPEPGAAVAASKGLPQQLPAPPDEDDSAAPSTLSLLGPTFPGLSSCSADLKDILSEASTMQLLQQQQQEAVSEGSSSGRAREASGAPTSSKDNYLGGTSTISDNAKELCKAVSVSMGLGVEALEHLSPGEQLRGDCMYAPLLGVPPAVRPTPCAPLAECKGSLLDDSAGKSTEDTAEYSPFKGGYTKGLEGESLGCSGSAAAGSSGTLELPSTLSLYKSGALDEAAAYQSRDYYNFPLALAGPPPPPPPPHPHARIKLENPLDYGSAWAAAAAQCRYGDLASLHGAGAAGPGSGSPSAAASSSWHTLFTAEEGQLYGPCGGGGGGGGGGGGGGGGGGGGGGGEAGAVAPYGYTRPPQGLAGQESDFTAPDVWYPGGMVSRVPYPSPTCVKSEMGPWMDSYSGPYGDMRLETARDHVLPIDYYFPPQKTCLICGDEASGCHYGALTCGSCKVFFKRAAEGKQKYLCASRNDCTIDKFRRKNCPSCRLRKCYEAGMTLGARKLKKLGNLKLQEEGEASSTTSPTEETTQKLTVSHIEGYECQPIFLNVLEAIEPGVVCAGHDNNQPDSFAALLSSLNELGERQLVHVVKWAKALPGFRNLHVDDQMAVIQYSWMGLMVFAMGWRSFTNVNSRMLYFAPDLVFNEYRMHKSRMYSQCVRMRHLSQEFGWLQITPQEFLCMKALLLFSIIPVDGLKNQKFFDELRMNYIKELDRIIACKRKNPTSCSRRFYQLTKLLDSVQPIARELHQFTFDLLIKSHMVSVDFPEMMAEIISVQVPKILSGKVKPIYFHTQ

- Activity [4]: inactive
- Activity [5]: Dose-dependent effect
SMILES: Cc1coc2c1C(=O)C(=O)c1c-2ccc2c1CCCC2(C)C [TANSHINONE IIA]
- Activity (PC-3 [1]): inactive
- Activity (PC-3 [2]): inactive
- Activity (PC-3 [3]): inactive
